Source: ChEMBL document CHEMBL4014285, “Novel, highly potent systemic glucokinase activators for the treatment of Type 2 Diabetes Mellitus” (Bioorg Med Chem Lett, 2017)
In brackets after ≈: the same amount, converted by molar mass. Values belong to the compound of their own block, whether it stands above or below them.

Legend:
Hexokinase-4 [1] = target: T1, Hexokinase-4 (Homo sapiens, UniProt P35557); experiment: Activation of recombinant human glucokinase assessed as conversion of D-glucose to D-glucose-6-phosphate in presence of 2.5 mM glucose by G6PDH coupled spectrophotometric assay
T1 sequence (P35557 whole entry): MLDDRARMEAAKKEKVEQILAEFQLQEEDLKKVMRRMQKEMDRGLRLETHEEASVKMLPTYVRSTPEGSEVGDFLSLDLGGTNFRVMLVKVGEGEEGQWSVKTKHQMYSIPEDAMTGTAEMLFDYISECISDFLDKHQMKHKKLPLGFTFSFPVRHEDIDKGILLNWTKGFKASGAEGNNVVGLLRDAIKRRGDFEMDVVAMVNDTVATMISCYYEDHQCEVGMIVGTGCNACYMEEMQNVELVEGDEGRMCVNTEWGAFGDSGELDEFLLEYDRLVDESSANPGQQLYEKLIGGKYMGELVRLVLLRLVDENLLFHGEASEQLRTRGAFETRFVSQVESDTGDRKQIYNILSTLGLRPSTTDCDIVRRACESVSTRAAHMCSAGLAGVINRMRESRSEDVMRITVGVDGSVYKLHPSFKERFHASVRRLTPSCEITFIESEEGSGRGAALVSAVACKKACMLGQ
Procedure, shortened: (§1)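 Recombinant human GK; ATP-dependent D-glucose-6-phosphate formation from D-glucose at 2.5 or 10 mM, read by continuous glucose-6-phosphate dehydrogenase coupled spectrophotometry. Activators titrated at 1% DMSO final, DMSO as control. EC50 = concentration giving half of maximal increase in product formation; maximum activity expressed as percent velocity increase vs DMSO at saturating activator. Single titration.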

[2] = target: T2, Hexokinase-4 (Homo sapiens) (UniProt P35557); experiment: Activation of recombinant human glucokinase assessed as conversion of D-glucose to D-glucose-6-phosphate in presence of 2.5 mM glucose by G6PDH coupled spectrophotometric assay relative to control; procedure, shortened: as §1
T2 sequence (whole entry): T1 sequence (P35557 whole entry)

Hexokinase-4 [3] = target: T1, Hexokinase-4; experiment: Activation of recombinant human glucokinase assessed as conversion of D-glucose to D-glucose-6-phosphate in presence of 10 mM glucose by G6PDH coupled spectrophotometric assay; procedure, shortened: as §1
[4] = target: T2, Hexokinase-4 (Homo sapiens); experiment: Activation of recombinant human glucokinase assessed as conversion of D-glucose to D-glucose-6-phosphate in presence of 10 mM glucose by G6PDH coupled spectrophotometric assay relative to control; procedure, shortened: as §1
Hexokinase-4 [5] = target: T3, Hexokinase-4 (Rattus norvegicus, UniProt P17712); experiment: Activation of glucokinase in rat INS-1 cells assessed as increase in D-2-deoxyglucose-6-phosphate level in presence of D-2-deoxyglucose by HILIC LC-MS method; type: cell-based
T3 sequence (P17712 whole entry): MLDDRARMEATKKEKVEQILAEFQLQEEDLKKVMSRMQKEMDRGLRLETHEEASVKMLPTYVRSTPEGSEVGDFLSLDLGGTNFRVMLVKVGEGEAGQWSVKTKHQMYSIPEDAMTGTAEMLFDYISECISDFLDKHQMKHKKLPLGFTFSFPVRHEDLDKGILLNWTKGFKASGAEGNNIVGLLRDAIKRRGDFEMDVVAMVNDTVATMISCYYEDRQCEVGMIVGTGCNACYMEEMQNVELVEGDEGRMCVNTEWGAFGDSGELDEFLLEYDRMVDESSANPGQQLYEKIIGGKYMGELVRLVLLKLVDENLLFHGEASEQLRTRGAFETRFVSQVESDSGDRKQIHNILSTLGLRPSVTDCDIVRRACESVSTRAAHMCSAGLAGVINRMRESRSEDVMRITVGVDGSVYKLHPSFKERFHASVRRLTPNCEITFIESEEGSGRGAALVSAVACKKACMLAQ
Procedure, shortened: (§2)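 GKACA cell assay in rat INS-1 Clone-13 insulinoma cells or freshly isolated primary rat hepatocytes; intracellular D-2-deoxyglucose-6-phosphate formed from exogenous D-2-deoxyglucose quantified by HILIC LC-MS; EC50 from a single titration.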

Hexokinase-4 [6] = target: T3, Hexokinase-4; experiment: Activation of glucokinase in primary rat hepatocytes assessed as increase in D-2-deoxyglucose-6-phosphate level in presence of D-2-deoxyglucose by HILIC LC-MS method; type: cell-based; procedure, shortened: as §2
[7] = Solubility of the compound at pH 7; type: physicochemical; conditions: buffer
[8] = Solubility of the compound at pH 2; type: physicochemical; conditions: buffer

SMILES: CN1C(=O)CCC1c1cc2[nH]c(-c3ccccn3)cc2cc1Oc1ccc(S(C)(=O)=O)nc1 (stereo in doubt; 1-en)
EC50 (Hexokinase-4 [1]): 4.2 nM
EC50 (Hexokinase-4 [3]): 0.8 nM
EC50 (Hexokinase-4 [5]): 33 nM
EC50 (Hexokinase-4 [6]): 93 nM

SMILES: Cc1cnc(-c2cc3cc(Oc4ccc(S(C)(=O)=O)nc4)c(C4CCC(=O)N4C)cc3[nH]2)s1 (stereo in doubt; 2-en)
EC50 (Hexokinase-4 [1]): 5.5 nM
EC50 (Hexokinase-4 [3]): 1 nM
EC50 (Hexokinase-4 [5]): 37 nM
EC50 (Hexokinase-4 [6]): 77 nM

SMILES: CN1C(=O)CCC1c1cc2[nH]c(-c3cnccn3)cc2cc1Oc1ccc(S(C)(=O)=O)nc1 (stereo in doubt; 3)
%max [2]: 713%
%max [4]: 188%

SMILES: CN1C(=O)CCC1c1cc2[nH]c(-c3ccc(C(F)(F)F)cn3)cc2cc1Oc1ccc(S(C)(=O)=O)nc1 (single isomer, unassigned; ent-2) [listing 2 of 2 here]
%max [2]: 583%
%max [4]: 141%

SMILES: Cc1cnc(-c2cc3cc(Oc4ccc(S(C)(=O)=O)nc4)c(C4CCC(=O)N4C)cc3[nH]2)s1 (single isomer, unassigned) [listing 1 of 2 here]
EC50 (Hexokinase-4 [1]): 4.5 nM
EC50 (Hexokinase-4 [3]): 3.8 nM
EC50 (Hexokinase-4 [5]): 21 nM
EC50 (Hexokinase-4 [6]): 16 nM

Other lines, results leading:

EC50 (Hexokinase-4 [1]): 24 nM
%max [2]: 683%
EC50 (Hexokinase-4 [3]): 9.6 nM
%max [4]: 179%
EC50 (Hexokinase-4 [5]): 2110 nM
EC50 (Hexokinase-4 [6]): 728 nM
solubility [7]: 113 µM (≈ 56 µg/mL)
solubility [8]: 5 µM (≈ 2.48 µg/mL)
SMILES: CN1C(=O)CCC1c1cc2[nH]c(-c3ccc(C(F)(F)F)cn3)cc2cc1Oc1ccc(C(=O)O)cc1 (stereo not given)

EC50 (Hexokinase-4 [1]): 2.4 nM
EC50 (Hexokinase-4 [3]): < 0.85 nM
EC50 (Hexokinase-4 [5]): 2.5 nM
EC50 (Hexokinase-4 [6]): 2.7 nM
SMILES: CN1C(=O)CCC1c1cc2[nH]c(-c3ccc(C(F)(F)F)cn3)cc2cc1Oc1ccc(S(C)(=O)=O)nc1 (stereo in doubt; 5)

EC50 (Hexokinase-4 [1]): 4.8 nM
%max [2]: 452%
EC50 (Hexokinase-4 [3]): 9.2 nM
%max [4]: 123%
EC50 (Hexokinase-4 [5]): 22 nM
EC50 (Hexokinase-4 [6]): 232 nM
SMILES: CCOC(=O)c1ccc(Oc2cc3cc(-c4ccc(C(F)(F)F)cn4)[nH]c3cc2C2CCC(=O)N2C)cc1 (stereo not given)

EC50 (Hexokinase-4 [1]): 31 nM
EC50 (Hexokinase-4 [3]): 9.8 nM
EC50 (Hexokinase-4 [5]): 38 nM
EC50 (Hexokinase-4 [6]): 34 nM
SMILES: CN1C(=O)CCC1c1cc2[nH]c(-c3ccc(C(C)(C)O)cn3)cc2cc1Oc1ccc(S(C)(=O)=O)nc1 (stereo in doubt; 4-en)

EC50 (Hexokinase-4 [1]): 86 nM
EC50 (Hexokinase-4 [3]): 31 nM
EC50 (Hexokinase-4 [5]): 375 nM
EC50 (Hexokinase-4 [6]): 199 nM
SMILES: CN1C(=O)CCC1c1cc2[nH]c(-c3ccc(C(F)(F)F)cn3)cc2cc1Oc1ccc(S(C)(=O)=O)nc1 (single isomer, unassigned; ent-2) [listing 1 of 2 here]

EC50 (Hexokinase-4 [1]): 8.2 nM
%max [2]: 739%
EC50 (Hexokinase-4 [3]): 3.4 nM
%max [4]: 184%
EC50 (Hexokinase-4 [5]): 7.8 nM
EC50 (Hexokinase-4 [6]): 20 nM
SMILES: COC(=O)c1ccc(-c2cc3cc(Oc4ccc(S(C)(=O)=O)nc4)c(C4CCC(=O)N4C)cc3[nH]2)nc1 (racemic)

%max [2]: 620%
%max [4]: 168%
SMILES: Cc1cnc(-c2cc3cc(Oc4ccc(S(C)(=O)=O)nc4)c(C4CCC(=O)N4C)cc3[nH]2)s1 (single isomer, unassigned) [listing 2 of 2 here]
